Measurements reported in PubChem BioAssay AID588836 (Broad Institute, 2011).
Calls of active or inactive are those of the source. The rule behind the calls is not given here.

Target: Scavenger receptor class B member 1 (Mus musculus) (UniProt Q61009)
Assay: inhibitors of SR-BI [3H]CE-HDL uptake, late-stage follow-up, orthogonal assay for SR-BI HDL uptake inhibitor project, wild-type cells, scintillation, powder samples (AID 588836)
Details: CHO mSR-BI cells, [3H]cholesteryl ester HDL uptake, at 1 µM, stronger effect = lower value
In short: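 Assay system: CHO-derived mSR-BI cells lacking LDL receptor, overexpressing murine SR-BI / Read-out: specific uptake, % of compound-free control / Buffer or medium: Ham's F12K medium with 0.5% fatty-acid-free BSA / Measured by: scintillation counting of tritium label / Timing: 1 h pretreatment plus 2 h uptake at 37 °C / Doses: compound with 0.5% DMSO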

Chain of Scavenger receptor class B member 1 (Mus musculus) (Q61009 whole entry, looked up): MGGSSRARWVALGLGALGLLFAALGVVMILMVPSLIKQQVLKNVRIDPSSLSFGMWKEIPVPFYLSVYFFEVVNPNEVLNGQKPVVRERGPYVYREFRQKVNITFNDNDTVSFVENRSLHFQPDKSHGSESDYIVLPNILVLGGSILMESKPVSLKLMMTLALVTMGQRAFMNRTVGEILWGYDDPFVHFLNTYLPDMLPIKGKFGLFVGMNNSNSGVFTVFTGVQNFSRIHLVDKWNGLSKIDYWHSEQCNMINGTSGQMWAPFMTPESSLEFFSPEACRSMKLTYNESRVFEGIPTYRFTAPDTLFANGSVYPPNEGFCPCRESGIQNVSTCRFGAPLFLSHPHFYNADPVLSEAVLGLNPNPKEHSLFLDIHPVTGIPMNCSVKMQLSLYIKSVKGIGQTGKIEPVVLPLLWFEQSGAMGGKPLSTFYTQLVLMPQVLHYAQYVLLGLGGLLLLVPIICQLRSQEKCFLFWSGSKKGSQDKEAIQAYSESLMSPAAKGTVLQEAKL

| Structure (SMILES) | HDL cholesterol uptake |
| --- | --- |
| O=C(Nc1ccc(Cl)cc1C(=O)c1ccc(Cl)cc1)c1cc(Br)ccc1NS(=O)(=O)c1ccc(Cl)cc1 | 85.2% (inactive) |
| Cc1ccc2oc(-c3cccc(NC(=O)c4cc(-n5cnnc5)ccc4Cl)c3)nc2c1 | 54.8% |

More lines, now with the values ahead:

| HDL cholesterol uptake | Structure (SMILES) |
| --- | --- |
| 45.9% | CCOC(=O)N1CCC(NC(=O)c2ccc3c(c2)N(Cc2ccc(F)cc2)CCS3)CC1 |
| 52.6% | CCC(=O)N1CCc2cc(-c3csc(NC(=O)c4ccco4)n3)ccc21 |
| 48.9% | COc1ccc(-c2nnn(CC(=O)N(C3CCCCC3)C(C)C(=O)NC3CCCC3)n2)cc1OC (stereo not given) |
